Screening data from PubChem.
Rows were chosen to be rich in hits. Some 1.4% of all compounds tested hit in one or more screens of this group.
Tb MetRS inh – Trypanosoma brucei MetRS inhibition; purified T. brucei MetRS, ATP depletion, Kinase-Glo luminescence; inhibition, % at 11.9 µM; hit rate 0.4% among 360,000; AID 624268;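 active = inhibition above a per-plate cutoff of the control wells' mean inhibition plus 3 SD, cut at about 5.5% in these data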;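 also: 0% = DMSO wells median and 100% = median of wells with control inhibitor compound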
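System: purified T. brucei MetRS enzyme / Detection: Kinase-Glo luciferase luminescence reporting remaining unconsumed ATP / Medium: HEPES buffer with MgCl2, KCl, DTT, spermine, BSA, pyrophosphatase / Replication: singlicate, one well per compound / Evaluation: percent inhibition relative to median high and low control wells / Schedule: 2 h aminoacylation at 25 °C after 15 min preincubation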
IDE act – activators of human insulin-degrading enzyme in cells; P14735; HEK cells, FAbeta-B cleavage, fluorescence polarization; 0% vehicle, 100% cell-free pure enzyme wells; activation, % at 5.96 µM; hit rate 0.073% among 340,000; AID 493087;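 active = activation above the mean of all tested compounds plus 3 SD, set per screening campaign, cut at about 17% in these data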
Efflux pump mplx – blocks antifungal efflux pumps in multiplex yeast assay; S. cerevisiae Candida pump triplex, Nile Red efflux; inhibition, % at 10 µM; hit rate 0.44% among 330,000;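 active = plate passing quality check with inhibition over a set limit, or well fluorescence over plate mean plus 4 SD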;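 also: Nile Red retained in pooled yeast measured as flow cytometry median fluorescence; 0% = buffer negative control and 100% = Enniatin B positive control; higher means more Nile Red kept so more efflux inhibition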
CR mimetic SO – caloric restriction mimetics inhibiting age-related superoxide in yeast | S. cerevisiae aged cells, superoxide DHE fluorescence; stronger effect = lower value | superoxide response (% of plate mean), % at 10 µM | AID 2690 | hit rate 0.18% among 330,000;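 active = superoxide response under a set limit, about three screen SD below normal, cut at about 65% in these data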;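 also: yeast aged for seven days with compound at 30 °C before DHE staining; 100% = average MFI of all compound-treated wells on the plate with controls excluded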
HDAC3 inh – human HDAC3 inhibition. inhibition, % at 8.3 µM. hit rate 0.15% among 320,000. AID 2718. O15379. recombinant HDAC3, fluorogenic peptide/trypsin coupled, fluorescence; in the data active = inhibition above about 26%, passing the limit was not always enough; inconclusive = no clear call, values can overlap the other calls
Target sequence (O15379 whole entry, looked up): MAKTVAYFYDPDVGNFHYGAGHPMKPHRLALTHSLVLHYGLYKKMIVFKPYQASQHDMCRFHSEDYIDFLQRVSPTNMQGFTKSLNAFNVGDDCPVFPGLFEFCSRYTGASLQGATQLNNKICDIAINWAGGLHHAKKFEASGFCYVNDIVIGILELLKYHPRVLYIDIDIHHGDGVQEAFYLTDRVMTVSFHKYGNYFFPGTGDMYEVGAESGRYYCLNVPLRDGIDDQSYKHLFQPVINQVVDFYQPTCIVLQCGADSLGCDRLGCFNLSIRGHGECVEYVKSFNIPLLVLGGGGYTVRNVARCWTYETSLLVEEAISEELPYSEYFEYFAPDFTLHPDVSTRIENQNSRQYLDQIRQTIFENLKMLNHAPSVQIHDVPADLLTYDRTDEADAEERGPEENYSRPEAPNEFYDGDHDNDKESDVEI
IDE inh – cellular human IDE inhibition | inhibition, % at 5.59 µM | HEK cells, FAbetaB cleavage, fluorescence polarization | hit rate 0.41% among 320,000 | P14735 | AID 434962;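 active = percent inhibition above the average of all tested compounds plus 3 SD, set per screening campaign, cut at about 16% in these data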;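 also: IDE supplied by intact live HEK cells; FP after avidin binding of uncleaved biotin substrate so inhibition keeps polarization high; 0% = DMSO wells and 100% = 60 µM reference IDE inhibitor Ii1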
IDE inh confirm – cellular human IDE inhibition, confirmation; HEK cells, FAbetaB cleavage, fluorescence polarization; inhibition, % at 5.59 µM; hit rate 51% among 1,200; shares compounds with IDE inh;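 active = mean inhibition across triplicate wells above the cutoff set by the earlier primary insulin-degrading enzyme screen, cut at about 16% in these data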;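 also: 0% = DMSO wells and 100% = 60 µM reference IDE inhibitor Ii1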
HEK293 tox – kills HEK cells in IDE inhibitor counter-screen. HEK293 cytotoxicity, ATP luminescence. hit rate 28% among 1,200. inhibition, % at 5.59 µM. AID 449730. shares compounds with IDE inh; in the data active = inhibition above about 22%;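 also: 0% = vehicle wells and 100% = reference cytotoxic drug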
* hit, by the source's call; ? = inconclusive; nt = no result shown.

SMILES | Tb MetRS inh | IDE act | Efflux pump mplx | CR mimetic SO | HDAC3 inh | IDE inh | IDE inh confirm | HEK293 tox
COCCNC(=S)N1CCN(c2nc(-c3ccc(Cl)cc3)cs2)CC1 | 1 | -18 | 0 | 106 | -4 | 17* | 11 | 15
COc1cc(/C=C/c2nc3ccccc3c(=O)[nH]2)ccc1O | 0 | nt | nt | nt | nt | nt | nt | nt
C/C(=N\Nc1nc(N)cc(Cl)n1)c1ccc(Cl)c(Cl)c1 | -1 | -4 | 0 | 116 | 2 | -1 | nt | nt
O=C(O)CCCNc1ccc([N+](=O)[O-])c(NCCCC(=O)O)n1 | -1 | nt | 0 | 101 | 6 | 1 | nt | nt
COc1cc2c(c(OC)c1OC)C(=O)CO2 | 0 | 6 | nt | nt | nt | nt | nt | nt
CCOc1cc(/C=C(/C#N)C(=O)Nc2ccc(O)cc2)cc(Br)c1O | 0 | -58 | 0 | 95 | 15 | 38* | 75* | 57*
COc1ccc2c(c1OC)C(CC(C)=O)N1CCc3cc4c(cc3C1C2=O)OCO4 (stereo unspecified) | 0 | nt | nt | nt | nt | nt | nt | nt
C[n+]1cc(C(=O)N2CCCCC2)ccc1/C=C/c1c[nH]c2ccccc12 | 0 | -38 | 1 | 103 | 15 | 27* | 40* | 14
O=C(CCCCCN1C(=O)c2ccccc2C1=O)NCCc1nc2ccccc2[nH]1 | -1 | -4 | 1 | 95 | 3 | -2 | nt | nt
Cc1cccc(N2CCN(C(=O)c3cccc(N4CCCC4=O)c3)CC2)c1C | 0 | -18 | 0 | 99 | -2 | 19* | 12 | 12
O=C1C=CC(=O)N1CCCCCCN1C(=O)C=CC1=O | nt | nt | 0 | 99 | -3 | 19* | 4 | 124*
CC(=O)NC(c1cccs1)c1cc(Cl)c2ccccc2c1O (stereo unspecified) | 1 | 4 | 0 | 110 | -17 | 19* | 8 | 9
CCCC[n+]1c(C)sc2cc(OC)ccc21 | -1 | -2 | 0 | 102 | 3 | 18* | 6 | 5
CCC(=O)Nc1cc(C(=O)OC(C(=O)c2ccc(C)c(C)c2)c2ccccc2)ccc1C (stereo unspecified) | -1 | 4 | 0 | 93 | 5 | -5 | nt | nt
COC(=O)[C@]12CCCCC=C1N(Cc1ccc3c(c1)OCO3)C(=O)[C@H](CC(=O)NCc1ccccc1)C2 | 0 | nt | nt | nt | nt | nt | nt | nt
CCN1CC=C2C(C#N)=C(N)C(C#N)(C#N)C(c3cc(Cl)ccc3Cl)C2C1 (stereo unspecified) | 0 | -2 | 0 | 106 | -15 | 4 | nt | nt
COC(=O)C1=C[C@@H](C(=O)OC)[C@@H]2C3=C(C(=O)[C@]2(C)NC(=O)c2ccccc2)[C@H](C)n2c(=O)n(-c4ccccc4)c(=O)n2[C@@H]3C1 | 0 | 0 | 0 | 98 | 4 | 6 | nt | nt
COc1ccc(N=Cc2sc(O)c3ccccc23)cc1 | 0 | -66 | 0 | 100 | 9 | 61* | 90* | 10
CC(C)c1ccc(NC(=O)CSc2nnc(CN3CCOCC3)n2C)cc1 | -1 | -27 | 0 | 116 | -4 | 17* | 13 | 15
COc1ccc(CCNC(=O)c2ccc(Cl)c(S(=O)(=O)N(C)c3ccccc3)c2)cc1 | 1 | -8 | 1 | 90 | 1 | 18* | 4 | 34*
COc1ccc(-c2c(-c3cc(OC)cc(OC)c3)sc3ccc(OC)cc23)cc1 | 1 | 6 | 0 | 99 | 10 | 1 | nt | nt
COc1cc(C2C(C#N)=C(N)Oc3cc(O)ccc32)cc(OC)c1OC (stereo unspecified) | 0 | -3 | 0 | 88 | -4 | 5 | nt | nt
N#C/C(=C\c1ccc(N2CCOCC2)o1)C(=O)NCCc1ccccc1 | 1 | -140 | 0 | 97 | 15 | 72* | 78* | 8
CN(C)S(=O)(=O)c1cccc(-n2sc3ccccc3c2=O)c1 | 1 | -19 | 136* | 110 | 0 | 94* | 31* | 52*
Cc1cc(Cl)ccc1NC(=O)C1COc2ccccc2O1 (stereo unspecified) | 0 | 3 | 1 | 104 | 4 | 2 | nt | nt
SMILES | Tb MetRS inh | IDE act | Efflux pump mplx | CR mimetic SO | HDAC3 inh | IDE inh | IDE inh confirm | HEK293 tox
CCCC1(CC)C(=O)NC(=O)N=C1N (stereo unspecified) | 0 | 4 | nt | nt | nt | nt | nt | nt
CCOC(=O)c1ccc(Cl)c(NC(=O)c2ccc(-c3ccccc3)cc2)c1 | -1 | 1 | 0 | 97 | 6 | 1 | nt | nt
O=C(Nc1ccc(F)cc1)C(CCc1ccccc1)N1CCN(Cc2c(F)cccc2Cl)CC1 (stereo unspecified) | 0 | nt | nt | nt | nt | nt | nt | nt
CCOc1ccc(CN(C(=O)c2ccccn2)c2ccc(OC)c(Cl)c2)cc1 | 0 | 4 | 0 | 98 | 1 | -2 | nt | nt
O=C(NC1CCCCC1)C1CCN(C(=O)c2ccc(-c3ccccc3)cc2)CC1 | 0 | -3 | 0 | 95 | -3 | 18* | 6 | 12
Cc1cc(N)n(-c2cc(C)c3ccccc3n2)n1 | -1 | 1 | 0 | 86 | 2 | 6 | nt | nt
COc1ccc(C(=O)c2sc3nc(-c4ccccc4)ccc3c2N)cc1 | 0 | -34 | 0 | 102 | -3 | 21* | 19* | 13
CCCCn1c(NCc2ccccc2O)nc2ccccc21 | 3 | 1 | 0 | 120 | -2 | 5 | nt | nt
COc1cc(/C=C2\SC(=S)N(NC(=O)c3ccc(O)cc3)C2=O)ccc1O | 1 | -85 | 1 | 109 | -1 | 85* | 150* | 10
COc1ccc(Cl)cc1NC(=O)C1CCCN(c2cc(C)nc3ncnn23)C1 (stereo unspecified) | 0 | -27 | 0 | 98 | 10 | 16* | 13 | 9
CC(=O)NN1C(=O)/C(=C\c2ccc(O)cc2)SC1=S | 1 | -73 | 0 | 96 | -3 | 36* | 89* | 8
CC(C)(C)OC(=O)NCc1ccc(CNC(=O)c2[nH]cnc2C(=O)NCC(=O)OCc2ccccc2)cc1 | 0 | 5 | 0 | 97 | 7 | -2 | nt | nt
Cn1c(SCc2nc3ccccc3[nH]2)nnc1-c1ccccn1 | 2 | 6 | 0 | 99 | 7 | 8 | nt | nt
Cc1cccc(C(=O)Nc2ccc(C(=O)/C=C/c3cccnc3)cc2)c1 | 0 | -37 | 0 | 84 | 1 | 20* | 10 | 71*
CSc1nnc(N2C(=O)C(O)=C(C(=O)c3ccco3)C2c2cccc(Cl)c2)s1 (stereo unspecified) | 1 | -6 | 0 | 109 | -4 | 29* | 7 | 7
CN(C)c1ccc(/C=C2\SC(=O)N(CCc3nnc(N)s3)C2=O)cc1 | -1 | -19 | 0 | 104 | 1 | 30* | 22* | 14
CC(C)c1ccc(/C=N/NC(=O)CCNC(=O)c2ccccc2)cc1 | -1 | 3 | 0 | 94 | 1 | 4 | nt | nt
O=S(=O)(c1ccc(NC2CCCc3ccccc32)nc1)N1CCOCC1 (stereo unspecified) | -1 | -3 | 0 | 109 | 6 | 19* | 7 | 12
Cc1[nH]c2ccccc2c1N=Nc1ccc(F)cc1 | -1 | 1 | 0 | 94 | 21 | 3 | nt | nt
CN1CCC/C1=C/C=C1\SC(=S)NC1=O | 0 | -72 | 0 | 94 | 13 | 76* | 69* | 7
